Hits are enriched below; roughly 3.1% of the tested compounds scored in any of these assays.
TAG inh: inhibitors of triacylglycerol accumulation, primary screen, cell-based, uHTS, fluorescence, H9c2 | H9c2 cells, Nile Red lipid (TAG) fluorescence; cells loaded with 200 µM oleic acid | inhibition, % at 12.5 µM | 230,000 tested, 0.66% active | AID 651582, 2012;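 active means pattern-corrected inhibition of lipid staining of at least 50% with the nuclear-stain viability signal not falling by more than 50%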;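 further: 0% = DMSO wells and 100% = triacsin C control wells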
Beta apoptosis: inhibitors of cytokine-induced beta cell apoptosis, primary screen, luminescence | 300,000 tested, 0.8% active | AID 435005, 2010 | INS-1E cytokine-induced death, ATP luminescence, 48 h; percent of positive-control rescue, neutral wells zero | protection from apoptosis, % (no concentration beside the values);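 active means Every replicate reaches about 75%, or at least half do and their mean reaches it too, limit read from the data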;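 further: 0% = cytokine-treated negative control wells and 100% = positive control rescue; higher means more ATP so stronger rescue from cytokine killing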
T cruzi inh: inhibitors of intracellular T. cruzi growth, primary screen, luminescence, NIH3T3 host cells; inhibition, % (concentration not given with the values); T. cruzi beta-gal in NIH3T3, 90 h; AID 1885, 2009; 300,000 tested, 1.4% active;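 active means mean inhibition across valid replicates above about 55%, limit read from the data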;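 further: signal also drops with host cell toxicity which is not excluded here; 0% = plate median of DMSO wells and 100% = zero luminescence signal; higher percent means less beta-gal luminescence so fewer parasites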
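Assay system: NIH/3T3 fibroblasts plus reporter T. cruzi. Amount: NIH/3T3 cells, 5,000 per well. Buffer or medium: DMEM, 2% fetal bovine serum. Doses: compound pinned at 50 nL/well, DMSO. Schedule: ≥90 h infection period, 3 h prior cell attachment. Signal: luminescent β-galactosidase signal after 60 min lysis. Read-out: parasite load inhibition, %.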
Calb FLC: C. albicans growth inhibition with fluconazole, primary screen, CaCi-2 strain, Alamar Blue fluorescence; AID 1979, 2009; growth inhibition, % (concentration not given with the values); 300,000 tested, 0.57% active; C. albicans CaCi-2 + fluconazole, 48 h;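 active means growth inhibition above about 58% in most replicates, limit read from the data, passing the limit was not always enough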;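 further: all wells also contain fluconazole at 8 µg/ml as a sub-toxic cotreatment; 0% = median of DMSO wells and 100% = median of geldanamycin control wells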
A1 inh: caspase 3/7 activation in MEF A1-2A-BIM cells, primary screen, A1 inhibitor project, cell-based, luminescence, HTS. Caspase-Glo 3/7 luminescence, 3 h; percent of clofoctol response, vehicle zero. caspase activation, % (concentration not given with the values). 330,000 tested, 0.066% active;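 active means over half of replicate activation scores above 10%, or exactly half above 10 with the replicate mean above 10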
CSC inhib: cancer stem cell viability inhibitors, primary screen, luminescence. 300,000 tested, 1.1% active. AID 2717, 2010. inhibition, % at 7.5 µM. cancer stem cell-like cells viability; in the data active means inhibition above about 75%; tested in HMLE shEcad cells
TAG conf: triacylglycerol accumulation inhibitors, retest, confirmation, cell-based, single concentration, Nile Red fluorescence, H9c2. 990 tested, 71% active. shares compounds with TAG inh. inhibition, % at 12.5 µM. H9c2 lipid accumulation; cells loaded with 200 µM oleic acid. AID 651629, 2012;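 active means mean inhibition across replicates of 40% or more; inactive means mean inhibition below 40%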;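 further: plate controls were DMSO only wells for no effect and Triacsin C treated wells for full effect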
An asterisk follows results filed as active; . = not tested or not shown.

SMILES	TAG inh	Beta apoptosis	T cruzi inh	Calb FLC	A1 inh	CSC inhib	TAG conf
COc1ccc(C(=O)Oc2c(CN3CCOCC3)cc(Cl)c3cccnc23)cc1OC	.	7	-5	1	0	1	.
O=C(Nc1ccc([N+](=O)[O-])cn1)c1cc(-c2cccc(Cl)c2)nc2ccccc12	68*	2	56*	3	-1	14	52*
CCCCC(=O)N(C)c1c(C)nc2ccc(C(=O)N(C)Cc3ccco3)cn12	7	.	.	.	.	.	.
CCCCCc1cc(=O)oc2c(C(CCN(CC)CC)c3ccc(OC)cc3)c(OC)cc(OC)c12 (stereo not given)	73*	98*	47	48	0	13	68*
COc1ccc(CCNc2nnc(Sc3nnnn3-c3ccccc3)s2)cc1OC	97*	15	8	40	0	-3	76*
C[C@@]12C(=O)Nc3ccc(Br)cc3C(=O)N1[C@H]1c3cc(Br)ccc3OC[C@@H]1[C@@H]2c1ccccc1	73*	16	.	.	1	-1	62*
Cc1ccc(F)c([C@H]2[C@@H]3C=CCC[C@@]3(C)C(=O)N2Cc2ccccc2)c1	-19	-7	20	-11	1	14	.
COc1cccc(CNC(=O)COC(=O)CCS(=O)(=O)c2ccc(C)cc2)c1	4	.	.	.	.	.	.
Cc1ccc(-c2nn3c(C)nnc3c3ccccc23)cc1S(=O)(=O)NC(C)c1ccccc1 (stereo not given)	50*	34	29	1	-1	-3	53*
CCOC(=O)C(C)Oc1cccc2c(=O)n(CC(=O)NCc3ccc4c(c3)OCO4)ccc12 (stereo not given)	54*	17	-15	-2	0	55	55*
O=C(COC(=O)c1ccc(Br)o1)c1ccc(S(=O)(=O)N2CCCCC2)cc1	5	-1	.	.	0	.	.
CCC(C)n1c(C)cc(=O)n1C(C)CC (stereo not given)	-2	.	.	.	.	.	.
CN1N=C(N)c2cn(C3OC(COP(=O)(O)O)C(O)C3O)c3ncnc1c23 (stereo not given)	52*	.	.	.	.	.	64*
O=C(NCCCN1CCOCC1)c1ccc(CSc2ccc(Cl)cc2)cc1	-13	-1	31	22	0	76*	.
CC(=O)c1cccc(-c2ccnc3c2CC(C(=O)NCc2ccco2)O3)c1 (stereo not given)	57*	.	.	.	.	.	59*
O=[N+]([O-])c1ccccc1/C=C/C=N/Nc1ccc(S(=O)(=O)Nc2ccc(Cl)cc2)cc1[N+](=O)[O-]	58*	30	68*	11	1	40	52*
CCCC(=O)Nc1ccc2nc(SCC(=O)Nc3ccc(N4CCOCC4)c(Cl)c3)sc2c1	51*	26	20	7	0	0	34
Nc1nc(N)nc(-c2cccc(Cl)c2Cl)n1	14	-2	.	.	-1	-9	.
CC(C)(C)c1ccc(-n2ncc3c2CCCC3NC(=O)c2cnccn2)cc1 (stereo not given)	.	26	-6	-2	0	21	.
Cc1sc2ncn(CC(=O)NCC(=O)N3CCN(c4ccccc4F)CC3)c(=O)c2c1C	.	3	3	26	1	-8	.
CCc1ccc(-c2cc(C)no2)cc1S(=O)(=O)NC(C)Cc1ccco1 (stereo not given)	.	1	20	2	-1	-21	.
O=C(CSc1nc2ccc(Nc3nc(N4CCOCC4)nc(N4CCOCC4)n3)cc2s1)Nc1ccccc1Cl	62*	-8	10	2	0	45	67*
Cc1ccc(-c2cc(C(F)F)n3ncc(C(=O)Nc4c(C)nn(Cc5c(Cl)cccc5Cl)c4C)c3n2)cc1	89*	9	-5	-2	1	15	47*
CCOc1cc(C2C3=C(CC(C)(C)CC3=O)N(C)C3=C2C(=O)CC(C)(C)C3)ccc1O	-1	-9	-8	-6	1	-28	.
O=C(CSc1cccc2cccnc12)Nc1cc(C(=O)O)cc(C(=O)O)c1	52*	9	1	-9	0	-10	19
SMILES	TAG inh	Beta apoptosis	T cruzi inh	Calb FLC	A1 inh	CSC inhib	TAG conf
CNC(=S)NN=C(C)c1ccc(OC)cc1O	72*	.	.	.	.	.	41*
Cc1sc2ncnc(NCC(c3ccccc3)N(C)C)c2c1C (stereo not given)	.	9	38	-6	1	8	.
COc1cc(/C=N/NC(=O)c2cc(-c3ccc4c(c3)OCO4)n[nH]2)ccc1O	.	42	6	-7	0	75*	.
N#Cc1ccc(NC(=O)Cn2cnc([N+](=O)[O-])c2)cc1	0	-2	-10	4	0	-16	.
CC1CCN(S(=O)(=O)c2ccc(C(=O)N3CCCC(C(F)(F)F)C3)cc2)CC1 (stereo not given)	-10	7	-3	5	1	8	.
C1=C(c2cc3ccccc3cn2)CCCC1	-10	-10	.	.	-14	-6	.
O=C1c2cccc(OCC(=O)N3CCCc4ccccc43)c2CCN1Cc1ccc(Br)cc1	.	7	33	3	-1	52	.
CCOc1ccc(CNC(=O)CCC(=O)n2nc(C)c3ccccc32)cc1	.	-5	-2	15	1	-12	.
CC(C)c1ccc(NC(=O)Nc2nc(C(N)COCc3ccccc3)cs2)cc1 (stereo not given)	83*	.	.	.	.	.	102*
COc1cccc(C2c3cc4c(cc3OC(NNC(N)=O)C2C)OCO4)c1O (stereo not given)	62*	.	.	.	.	.	52*
Cc1ccc(C(=O)Nc2cccc(C(F)(F)F)c2)cc1NC(=O)c1ccno1	20	10	-33	-12	0	-11	.
O=C(NCCO)/C(=C\c1ccc([N+](=O)[O-])o1)NC(=O)c1ccccc1	-4	.	37	43	3	12	.
COc1ccc(S(=O)(=O)N2c3cc(Cl)ccc3Oc3nc4ccccc4nc32)cc1	52*	45	27	-5	0	61	28
COc1ccc(CCn2c(-n3nc(C)cc3C)nc3c2c(=O)[nH]c(=O)n3C)cc1	54*	.	-13	7	1	56	62*
Cc1cc(N2CCN(C)CC2)nc2ccc(NC(=S)N3CCCCC3)cc12	10	.	53	27	.	.	.
Fc1cnc(Cl)nc1N1CCN(c2ccccc2)CC1	-5	1	-4	3	0	-5	.
CN(C)CCCn1c(=O)n(C2CCCCC2)c(=O)c2c3c(sc21)CCCCC3	59*	22	41	-15	0	16	72*
